According to ChEMBL document CHEMBL1221285, “Inhibition of interleukin-1beta converting enzyme (ICE or caspase 1) by aspartyl acyloxyalkyl ketones and aspartyl amidooxyalkyl ketones” (Bioorg Med Chem Lett, 2010):
pIC50, pKi: −log10 of the molar value.

These molecules were tested against T1, Caspase-1 (Homo sapiens) (UniProt P29466) (assay: Inhibition of ICE in human PBMC).
T1 sequence (whole entry): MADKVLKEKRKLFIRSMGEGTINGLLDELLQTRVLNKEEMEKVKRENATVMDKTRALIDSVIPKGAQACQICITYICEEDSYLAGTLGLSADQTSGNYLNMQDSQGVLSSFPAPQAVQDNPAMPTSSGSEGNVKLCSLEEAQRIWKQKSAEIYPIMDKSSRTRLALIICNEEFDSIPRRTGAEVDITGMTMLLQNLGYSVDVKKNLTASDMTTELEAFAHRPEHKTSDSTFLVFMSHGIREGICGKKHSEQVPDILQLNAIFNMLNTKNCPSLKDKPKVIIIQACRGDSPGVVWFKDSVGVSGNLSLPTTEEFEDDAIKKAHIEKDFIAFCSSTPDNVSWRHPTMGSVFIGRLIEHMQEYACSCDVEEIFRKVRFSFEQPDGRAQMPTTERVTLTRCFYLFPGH
Outline: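 Human PBMC isolated from heparinized blood over Ficoll, washed three times in PBS, then held in RPMI 1640 with glutamine, penicillin, streptomycin and 2% human AB serum at 10^6 cells per well. Cells were stimulated overnight with LPS 10 ng/mL with or without inhibitor. Mature IL-1b in the medium was measured by ELISA. IC50 is the concentration reducing IL-1b by 50%.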

Compared with `CC(C)[C@H](NC(=O)OCc1ccccc1)C(=O)N[C@@H](C)C(=O)N[C@@H](CC(=O)O)C(=O)CON1C(=O)C[C@@H]2CCCC[C@@H]21`, `COC(=O)C[C@H]1CCC[C@H]2CC(=O)N(OCC(=O)[C@H](CC(=O)O)NC(=O)[C@H](C)NC(=O)[C@@H](NC(=O)OCc3ccccc3)C(C)C)[C@@H]12` is 2-fold higher in IC50: 2400 nM for the first, 4800 nM for the second.

Compared with `CC(C)[C@H](NC(=O)OCc1ccccc1)C(=O)N[C@@H](C)C(=O)N[C@@H](CC(=O)O)C(=O)COC(=O)CC(c1ccccc1)c1ccccc1`, `CC(C)[C@H](NC(=O)OCc1ccccc1)C(=O)N[C@@H](C)C(=O)N[C@@H](CC(=O)O)C(=O)COC(=O)C(Cc1ccccc1)Cc1ccccc1` is 3.1-fold lower in IC50: 4300 nM for the first, 1400 nM for the second.

First: CC(C)[C@H](NC(=O)OCc1ccccc1)C(=O)N[C@@H](C)C(=O)N[C@@H](CC(=O)O)C(=O)COC(=O)Cc1cccc2ccccc12
Second: CC(C)[C@H](NC(=O)OCc1ccccc1)C(=O)N[C@@H](C)C(=O)N[C@@H](CC(=O)O)C(=O)CON1C(=O)Cc2ccccc21
The IC50 of the first is 5-fold lower: 600 nM for the first, 3000 nM for the second.

First: CC(C)[C@H](NC(=O)OCc1ccccc1)C(=O)N[C@@H](C)C(=O)N[C@@H](CC(=O)O)C(=O)CCCCCc1ccccc1
Second: CC(=O)N[C@@H](Cc1ccc(O)cc1)C(=O)N[C@H](C(=O)N[C@@H](C)C(=O)N[C@@H](CC(=O)O)C(=O)CCCCCc1ccccc1)C(C)C
The IC50 of the first is 5.4-fold higher: 4900 nM for the first, 900 nM for the second.

These molecules were tested against T2, Caspase-1 (Homo sapiens, UniProt P29466) (assay: Inhibition of ICE).
T2 sequence (P29466 whole entry): T1 sequence (whole entry)
Outline: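 Recombinant ICE; inhibition followed by fluorescence. Ki reported as the geometric mean of two or more experiments.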

Compared with `COC(=O)C[C@H]1CCC[C@H]2CC(=O)N(OCC(=O)[C@H](CC(=O)O)NC(=O)OCc3ccccc3)[C@@H]12`, `COC(=O)C[C@H]1CCC[C@H]2CC(=O)N(OCC(=O)[C@H](CC(=O)O)NC(=O)[C@H](C)NC(=O)[C@@H](NC(=O)OCc3ccccc3)C(C)C)[C@@H]12` is 3.33 log units higher in pKi: 4.82 for the first, 8.15 for the second. The second binds more tightly here.

Going from `O=C(O)C[C@H](NC(=O)OCc1ccccc1)C(=O)CONC(=O)CCc1cccc2ccccc12` to `O=C(O)C[C@H](NC(=O)OCc1ccccc1)C(=O)CONC(=O)Cc1cccc2ccccc12`, the pKi rises from 3.53 to 4.08 (0.55 log units). The second binds more tightly here.

`Cc1cccc2c(CC(=O)OCC(=O)[C@H](CC(=O)O)NC(=O)OCc3ccccc3)cccc12` and `Cc1ccc(CC(=O)OCC(=O)[C@H](CC(=O)O)NC(=O)OCc2ccccc2)c2ccccc12` are within 0.2 log units of each other in pKi: 5.70 for the first, 5.89 for the second.

First: O=C(O)C[C@H](NC(=O)OCc1ccccc1)C(=O)COC(=O)COc1cccc2ccccc12
Second: O=C(O)C[C@H](NC(=O)OCc1ccccc1)C(=O)COC(=O)Cc1cccc2ccccc12
The pKi of the first is 0.30 log units lower: 6.00 for the first, 6.30 for the second. The second binds more tightly here.

Compared with `CC(C)[C@H](NC(=O)OCc1ccccc1)C(=O)N[C@@H](C)C(=O)N[C@@H](CC(=O)O)C(=O)CON1C(=O)C[C@@H]2CCCC[C@@H]21`, `O=C(O)C[C@H](NC(=O)OCc1ccccc1)C(=O)CON1C(=O)C[C@@H]2CCCC[C@H]21` is 4.24 log units lower in pKi: 9.00 for the first, 4.76 for the second. The first binds more tightly here.

First: CC(C)[C@H](NC(=O)OCc1ccccc1)C(=O)N[C@@H](C)C(=O)N[C@@H](CC(=O)O)C(=O)COC(=O)CC(c1ccccc1)c1ccccc1
Second: CC(C)[C@H](NC(=O)OCc1ccccc1)C(=O)N[C@@H](C)C(=O)N[C@@H](CC(=O)O)C(=O)COC(=O)C(Cc1ccccc1)Cc1ccccc1
The pKi of the first is 0.30 log units higher: 9.00 for the first, 8.70 for the second.

`O=C(O)C[C@H](NC(=O)OCc1ccccc1)C(=O)COC(=O)CC(c1ccccc1)c1ccccc1` and `O=C(O)C[C@H](NC(=O)OCc1ccccc1)C(=O)COC(=O)CC(c1ccccc1)c1ccccn1` (stereo partly specified) are within 0.2 log units of each other in pKi: 6.10 for the first, 5.96 for the second.

First: O=C(O)C[C@H](NC(=O)OCc1ccccc1)C(=O)CONC(=O)c1ccccc1
Second: O=C(O)C[C@H](NC(=O)OCc1ccccc1)C(=O)CONC(=O)Cc1ccccc1
The pKi of the first is 0.50 log units higher: 4.68 for the first, 4.18 for the second.

Going from `O=C(O)C[C@H](NC(=O)OCc1ccccc1)C(=O)COC(=O)Cc1ccc2ccccc2c1` to `O=C(O)C[C@H](NC(=O)OCc1ccccc1)C(=O)COC(=O)CCc1ccc2ccccc2c1`, the pKi falls from 5.89 to 5.22 (0.67 log units). The first binds more tightly here.

`CC(C)[C@H](NC(=O)OCc1ccccc1)C(=O)N[C@@H](C)C(=O)N[C@@H](CC(=O)O)C(=O)COC(=O)Cc1cccc2ccccc12` and `CC(C)[C@H](NC(=O)OCc1ccccc1)C(=O)N[C@@H](C)C(=O)N[C@@H](CC(=O)O)C(=O)CON1C(=O)Cc2ccccc21` are within 0.2 log units of each other in pKi: 8.52 for the first, 8.70 for the second.

Going from `O=C(O)C[C@H](NC(=O)OCc1ccccc1)C(=O)COC(=O)Cc1csc2ccccc12` to `O=C(O)C[C@H](NC(=O)OCc1ccccc1)C(=O)COC(=O)Cc1c[nH]c2ccccc12`, the pKi rises from 5.92 to 6.22 (0.30 log units). The second binds more tightly here.

Going from `CC(C(=O)OCC(=O)[C@H](CC(=O)O)NC(=O)OCc1ccccc1)c1cccc2ccccc12` (stereo partly specified) to `Cc1ccc2ccccc2c1CC(=O)OCC(=O)[C@H](CC(=O)O)NC(=O)OCc1ccccc1`, the pKi falls from 6.00 to 5.36 (0.64 log units).

Compared with `O=C(O)C[C@H](NC(=O)OCc1ccccc1)C(=O)CONC(=O)CCc1ccccc1`, `O=C(O)C[C@H](NC(=O)OCc1ccccc1)C(=O)COC(=O)CCc1ccccc1` is 0.79 log units higher in pKi: 4.56 for the first, 5.35 for the second. The second binds more tightly here.

First: O=C(O)C[C@H](NC(=O)OCc1ccccc1)C(=O)COC(=O)Cc1cccc2scnc12
Second: O=C(O)C[C@H](NC(=O)OCc1ccccc1)C(=O)COC(=O)Cc1coc2ccccc12
The pKi of the first is 0.51 log units lower: 5.59 for the first, 6.10 for the second.

`O=C(O)C[C@H](NC(=O)OCc1ccccc1)C(=O)COC(=O)CNc1ccccc1` and `O=C(O)C[C@H](NC(=O)OCc1ccccc1)C(=O)COC(=O)Cc1ccccc1` are within 0.2 log units of each other in pKi: 5.25 for the first, 5.08 for the second.

Going from `O=C(O)C[C@H](NC(=O)OCc1ccccc1)C(=O)CON1Cc2ccccc2C1=O` to `O=C(O)C[C@H](NC(=O)OCc1ccccc1)C(=O)CON1C(=O)Cc2ccccc21`, the pKi rises from 4.85 to 5.17 (0.32 log units).

`O=C(O)C[C@H](NC(=O)OCc1ccccc1)C(=O)COC(=O)CSc1ccccc1` and `O=C(O)C[C@H](NC(=O)OCc1ccccc1)C(=O)COC(=O)COc1ccccc1` are within 0.2 log units of each other in pKi: 5.96 for the first, 5.77 for the second.

Compared with `O=C(O)C[C@H](NC(=O)OCc1ccccc1)C(=O)COC(=O)CCCc1ccccc1`, `O=C(O)C[C@H](NC(=O)OCc1ccccc1)C(=O)COCCCCCc1ccccc1` is 0.88 log units lower in pKi: 4.80 for the first, 3.92 for the second. The first binds more tightly here.

Going from `CC(C)[C@H](NC(=O)OCc1ccccc1)C(=O)N[C@@H](C)C(=O)N[C@@H](CC(=O)O)C(=O)CCCCCc1ccccc1` to `Cc1cccc2cccc(CC(=O)OCC(=O)[C@H](CC(=O)O)NC(=O)OCc3ccccc3)c12`, the pKi falls from 6.87 to 5.07 (1.80 log units).

Compared with `O=C(O)C[C@H](NC(=O)OCc1ccccc1)C(=O)CON1C(=O)C[C@@H]2CCCC[C@@H]21`, `O=C(O)C[C@H](NC(=O)OCc1ccccc1)C(=O)CON1C(=O)C2C3C=CC(O3)C2C1=O` (stereo partly specified) is 0.78 log units higher in pKi: 5.04 for the first, 5.82 for the second. The second binds more tightly here.

Going from `CC(C)[C@H](NC(=O)OCc1ccccc1)C(=O)N[C@@H](C)C(=O)N[C@@H](CC(=O)O)C(=O)CON1C(=O)C[C@@H]2CCCC[C@@H]21` to `COC(=O)C[C@H]1CCC[C@H]2CC(=O)N(OCC(=O)[C@H](CC(=O)O)NC(=O)[C@H](C)NC(=O)[C@@H](NC(=O)OCc3ccccc3)C(C)C)[C@@H]12`, the pIC50 falls from 8.52 to 7.59 (0.93 log units). The first is the more potent here.

Compared with `CC(C)[C@H](NC(=O)OCc1ccccc1)C(=O)N[C@@H](C)C(=O)N[C@@H](CC(=O)O)C(=O)COC(=O)CC(c1ccccc1)c1ccccc1`, `CC(C)[C@H](NC(=O)OCc1ccccc1)C(=O)N[C@@H](C)C(=O)N[C@@H](CC(=O)O)C(=O)COC(=O)C(Cc1ccccc1)Cc1ccccc1` is 0.22 log units higher in pIC50: 8.30 for the first, 8.52 for the second.

`CC(C)[C@H](NC(=O)OCc1ccccc1)C(=O)N[C@@H](C)C(=O)N[C@@H](CC(=O)O)C(=O)COC(=O)Cc1cccc2ccccc12` and `CC(C)[C@H](NC(=O)OCc1ccccc1)C(=O)N[C@@H](C)C(=O)N[C@@H](CC(=O)O)C(=O)CON1C(=O)Cc2ccccc21` are within 0.2 log units of each other in pIC50: 8.70 for the first, 8.52 for the second.

Compared with `CC(C)[C@H](NC(=O)OCc1ccccc1)C(=O)N[C@@H](C)C(=O)N[C@@H](CC(=O)O)C(=O)CCCCCc1ccccc1`, `CC(=O)N[C@@H](Cc1ccc(O)cc1)C(=O)N[C@H](C(=O)N[C@@H](C)C(=O)N[C@@H](CC(=O)O)C(=O)CCCCCc1ccccc1)C(C)C` is 1.10 log units higher in pIC50: 6.01 for the first, 7.11 for the second.
